This is an account of results in ChEMBL document CHEMBL3826928, “Incorporation of Phosphonate into Benzonaphthyridine Toll-like Receptor 7 Agonists for Adsorption to Aluminum Hydroxide” (J Med Chem, 2016).

The nature of data set [1]: Adsorption on alum in pH 6.5 histidine buffer assessed as compound adsorbed at 1 mg/ml incubated for 1 hr by LC-MS analysis relative to control. The conditions noted are these: pH 6.5, 1 h. Format: physicochemical. In a few lines: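 Compound dissolved in endotoxin-free water, then combined with Alhydrogel alum suspension and 100 mM histidine pH 6.5 stock; final 1 mg/mL compound, 3 mg/mL alum in 10 mM histidine, gently agitated 1 h at room temperature. Aliquot centrifuged 13 000 rpm 10 min; supernatant analysed by LCMS against nonadsorbed reference to give unbound fraction, bound fraction derived indirectly.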

The next data set addresses T1, Toll-like receptor 7 (Homo sapiens, UniProt Q9NYK1).
T1 sequence (Q9NYK1 whole entry): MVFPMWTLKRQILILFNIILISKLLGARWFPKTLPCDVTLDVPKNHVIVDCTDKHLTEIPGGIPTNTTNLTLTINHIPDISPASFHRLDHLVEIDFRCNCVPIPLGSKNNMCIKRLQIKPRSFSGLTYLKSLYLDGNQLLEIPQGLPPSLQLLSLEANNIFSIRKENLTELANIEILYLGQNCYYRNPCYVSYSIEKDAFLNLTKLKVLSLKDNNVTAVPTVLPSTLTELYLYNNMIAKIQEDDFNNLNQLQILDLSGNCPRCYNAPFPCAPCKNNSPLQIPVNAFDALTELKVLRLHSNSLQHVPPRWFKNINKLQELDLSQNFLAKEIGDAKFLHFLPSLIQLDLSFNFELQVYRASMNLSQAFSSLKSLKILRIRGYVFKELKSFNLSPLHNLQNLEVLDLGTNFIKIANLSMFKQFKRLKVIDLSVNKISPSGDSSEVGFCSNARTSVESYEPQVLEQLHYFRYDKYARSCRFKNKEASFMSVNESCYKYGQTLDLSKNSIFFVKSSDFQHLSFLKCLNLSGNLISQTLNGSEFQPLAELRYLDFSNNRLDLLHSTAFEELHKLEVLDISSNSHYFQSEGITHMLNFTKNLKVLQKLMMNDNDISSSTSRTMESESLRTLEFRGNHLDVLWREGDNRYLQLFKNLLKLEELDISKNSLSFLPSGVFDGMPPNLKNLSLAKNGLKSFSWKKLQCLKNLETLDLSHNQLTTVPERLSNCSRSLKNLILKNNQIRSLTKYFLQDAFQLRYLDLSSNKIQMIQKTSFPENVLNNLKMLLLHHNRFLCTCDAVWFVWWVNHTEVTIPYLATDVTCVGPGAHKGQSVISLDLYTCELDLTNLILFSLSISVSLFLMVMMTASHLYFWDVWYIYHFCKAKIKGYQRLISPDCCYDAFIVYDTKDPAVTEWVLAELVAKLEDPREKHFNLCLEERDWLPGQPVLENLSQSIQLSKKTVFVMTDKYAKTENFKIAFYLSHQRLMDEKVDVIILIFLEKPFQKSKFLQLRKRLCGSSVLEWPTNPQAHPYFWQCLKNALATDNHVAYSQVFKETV
The data set can be described thus: Agonist activity at human TLR7 expressed in HEK293 cells incubated for 6 hrs by luciferase reporter gene assay. The data set is classed as cell-based. The procedure, abridged: (§1)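 HEK293 stably carrying NF-κB-firefly luciferase reporter plus human TLR7 (best resiquimod-responding clone), maintained under puromycin/blasticidin. 25 000 cells per well in DMEM with 3% FCS.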
(Reporter assays use an easily measured gene product as a stand-in for the process of interest.)

Data set [2] concerns the target T2, Toll-like receptor 7 (Homo sapiens) (UniProt Q9NYK1).
T2 sequence (whole entry): T1 sequence (Q9NYK1 whole entry)
Briefly: Agonist activity at TLR7 in human PBMC assessed as induction of IL-6 secretion in supernatant after 18 hrs relative to resiquimod. The data set is classed as cell-based. In a few lines: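 Isolated human PBMCs washed in PBS, resuspended in RPMI1640 with 10% heat-inactivated FBS, pyruvate, HEPES, at 1 × 10⁶ cells/mL. Compounds as in-situ sodium salts from 10 mM aqueous stocks, 3-fold 10-point dilutions from 30 μM.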

The target of data set [3] is T3, Toll-like receptor 8 (Homo sapiens) (UniProt Q9NR97).
T3 sequence (whole entry): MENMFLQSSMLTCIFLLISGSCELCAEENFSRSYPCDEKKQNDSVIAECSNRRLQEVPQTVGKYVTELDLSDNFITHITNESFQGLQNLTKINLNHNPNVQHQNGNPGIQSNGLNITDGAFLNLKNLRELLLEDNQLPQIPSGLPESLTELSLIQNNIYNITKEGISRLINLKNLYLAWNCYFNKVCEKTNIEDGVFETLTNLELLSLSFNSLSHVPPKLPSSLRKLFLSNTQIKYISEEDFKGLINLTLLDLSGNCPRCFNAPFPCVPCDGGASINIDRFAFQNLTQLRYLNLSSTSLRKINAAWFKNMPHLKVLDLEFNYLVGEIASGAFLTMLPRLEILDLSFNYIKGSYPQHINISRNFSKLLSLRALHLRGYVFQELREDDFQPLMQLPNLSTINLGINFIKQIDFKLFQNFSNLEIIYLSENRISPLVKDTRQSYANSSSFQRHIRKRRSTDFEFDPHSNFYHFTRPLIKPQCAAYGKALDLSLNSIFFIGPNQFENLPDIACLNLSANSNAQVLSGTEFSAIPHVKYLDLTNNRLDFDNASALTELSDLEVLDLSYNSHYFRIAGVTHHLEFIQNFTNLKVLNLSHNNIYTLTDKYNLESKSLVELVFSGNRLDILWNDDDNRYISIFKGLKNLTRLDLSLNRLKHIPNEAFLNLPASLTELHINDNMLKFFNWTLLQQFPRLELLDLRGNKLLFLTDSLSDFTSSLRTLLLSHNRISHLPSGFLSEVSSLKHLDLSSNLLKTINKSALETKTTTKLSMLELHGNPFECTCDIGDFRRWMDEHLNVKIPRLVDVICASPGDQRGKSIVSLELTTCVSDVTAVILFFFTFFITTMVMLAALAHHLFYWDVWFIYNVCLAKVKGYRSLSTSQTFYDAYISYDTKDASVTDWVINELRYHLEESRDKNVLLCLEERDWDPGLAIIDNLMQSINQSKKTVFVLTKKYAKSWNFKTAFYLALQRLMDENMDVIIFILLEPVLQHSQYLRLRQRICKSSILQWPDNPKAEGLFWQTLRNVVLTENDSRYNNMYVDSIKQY
The data set can be described thus: Agonist activity at human TLR8 expressed in HEK293 cells up to 30 uM incubated for 6 hrs by luciferase reporter gene assay relative to resiquimod. The data set is classed as cell-based.

Data set [4] in a line: Adsorption on alum in pH 6.5 histidine buffer assessed as compound adsorbed at 1 mg/ml incubated for 1 hr in presence of inorganic phosphate by LC-MS analysis. Format: physicochemical. The following applies: pH 6.5, 1 h.
In data set [5] the target is T2, Toll-like receptor 7 (Homo sapiens). Briefly: Agonist activity at human TLR7 expressed in HEK293 cells incubated for 6 hrs by luciferase reporter gene assay relative to resiquimod. The data set is classed as cell-based. In a few lines:
as §1

A value given as a limit tells only on which side of the number the result lay.

Take `Cc1cc(OCCCC(F)(F)P(=O)(O)O)ccc1CCc1cnc2c(N)nc3cc(CCC(=O)O)ccc3c2c1`: the figures for the Activity in data set [1], in data set [3] and in data set [4] were 95%, under 5% and “Not Active”, respectively. This compound also displayed a 50% effective concentration (EC50) on Toll-like receptor 7 of 240 nM. Besides, the %max in data set [2] came out at 35%; in data set [5], 95%.

Consider `Cc1cc(OCCOCCOCCC(F)(F)P(=O)(O)O)ccc1CCc1cnc2c(N)nc3cc(CCC(=O)O)ccc3c2c1`, for which the figures for the Activity in data set [1], in data set [3] and in data set [4] were 97%, under 5% and “Not Active”, respectively. Also, at Toll-like receptor 7, the EC50 worked out at 39 nM. Further, the %max was determined as 35% in data set [2] and 100% in data set [5].

Turning to `Cc1cc(OCCOCCOCCP(=O)(O)O)ccc1CCc1cnc2c(N)nc3cc(CCC(=O)O)ccc3c2c1`, the figures for the Activity in data set [1], in data set [3] and in data set [4] were 97%, under 5% and “Not Active”, respectively. For the same compound, the EC50 at Toll-like receptor 7 was determined as 350 nM. Also, the %max in data set [2] came out at 58%; in data set [5], 110%.

Consider `Cc1ccc2c(c1)nc(N)c1ncc(CCc3ccc(OCCOCCOCCC(F)(F)P(=O)(O)O)cc3C)cc12`, for which the Activity is 98% in data set [1], under 5% in data set [3] and “Not Active” in data set [4]. Moreover, the EC50 at Toll-like receptor 7 was found to be 1200 nM. Also, the %max in data set [2] amounted to 36%; in data set [5], 95%.

For the compound `Cc1ccc2c(c1)nc(N)c1ncc(CCc3ccc(OCCCP(=O)(O)O)cc3C)cc12`, the Activity result in data set [1] is “ND(Insoluble)”; in data set [3], under 5%. For the same compound, the midpoint of the response at Toll-like receptor 7, the EC50, lay at 230 nM.

What is called EC50 is the concentration at which the effect is half-maximal. Lower therefore signals higher potency in that assay.
